Assay results from ChEMBL document CHEMBL1126865, “Structure-activity relationship within a series of pyrazolidinone antibacterial agents. 2. Effect of side-chain modification on in vitro activity and pharmacokinetic parameters” (J Med Chem, 1993).
Values after ≈ are worked out from the molar mass of the structure shown.

Legend:
[1] = Plasma half-life in monkey after intravenous administration; assay type: ADME, organism-based; conditions: simiiformes
Summary of the method: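 Male rhesus monkeys (n = 3) dosed iv at 30 mg/kg in 0.9% saline; plasma sampled from cephalic vein over 3 h. Drug levels by agar well diffusion bioassay (E. coli ATCC4157 or Proteus providentia XC24) against standard curves in spiked plasma. Samples stored at -70 °C. Half-life = 0.693/β, β the terminal slope of plasma vs time curve.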

[2] = Plasma half-life in rats after intravenous administration; assay type: ADME, organism-based; conditions: rat
Summary of the method: (§1)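 Male Sprague-Dawley rats were given 20 mg/kg IV in 0.9% saline through an indwelling jugular cannula, which was also used for serial blood sampling. Plasma and cumulative urine (citrate pH 6.5, metabolism cages) were collected over 6 h and stored at -70 °C. Levels were measured by agar well diffusion bioassay against standard curves in plasma or citrate. Half-life = 0.693/β; recovery as % of dose.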

[3] = Plasma half-life in human after intravenous administration; assay type: ADME, organism-based
[4] = Maximum concentration in male rats after iv administration of 20 mg/kg; assay type: ADME, organism-based; set-up: dose 20 mg/kg, route intravenous; conditions: rat, in vivo; summary of the method: as §1
[5] = Urinary recovery expressed as percentage dose in male rats after iv administration of 20 mg/kg; assay type: ADME, organism-based; set-up: dose 20 mg/kg, route intravenous; conditions: rat, urine; summary of the method: as §1
Klebsiella aerogenes = experiment: In vitro antibacterial activity against Enterobacter aerogenes C32; assay type: functional
Escherichia coli = experiment: In vitro antibacterial activity against Escherichia coli EC14; assay type: functional
Haemophilus influenzae = experiment: In vitro antibacterial activity against Haemophilus influenza C.L; assay type: functional
Klebsiella pneumoniae = experiment: In vitro antibacterial activity against Klebsiella X26; assay type: functional
Pseudomonas aeruginosa = experiment: In vitro antibacterial activity against Pseudomonas PS72; assay type: functional
[6] = tested on: Staphylococcus epidermidis; experiment: In vitro antibacterial activity against Staphylococcus epidermidis 222; assay type: functional
Staphylococcus aureus = experiment: In vitro antibacterial activity against Staphylococcus aureus X1.1; assay type: functional
Streptococcus pneumoniae = experiment: In vitro antibacterial activity against Streptococcus pneumoniae PARK; assay type: functional
[7] = Half-life period in male rats after iv administration of 20 mg/kg; assay type: ADME, organism-based; set-up: dose 20 mg/kg, route intravenous; conditions: rat, in vivo; summary of the method: as §1

Structure (SMILES) | half-life [1] [min] | half-life [2] [min] | Cmax [4] [µg/mL] | dose excreted [5] [%] | MIC (Klebsiella aerogenes) [µg/mL] | MIC (Escherichia coli) [µg/mL] | MIC (Haemophilus influenzae) [µg/mL] | MIC (Klebsiella pneumoniae) [µg/mL] | MIC (Pseudomonas aeruginosa) [µg/mL] | MIC [6] [µg/mL] | MIC (Staphylococcus aureus) [µg/mL] | MIC (Streptococcus pneumoniae) [µg/mL] | half-life [7] [min] | half-life [3] [min]
CC(C)(O/N=C(\C(=O)N[C@@H]1C(=O)N2C(C(=O)[O-])=C(C[n+]3ccccc3)CS[C@H]12)c1csc(N)n1)C(=O)O [CEFTAZIDIME] | 49 | 23 |  |  |  |  |  |  |  |  |  |  |  | 108
CO/N=C(\C(=O)N[C@@H]1C(=O)N2C(C(=O)O)=CCS[C@H]12)c1csc(N)n1 [CEFTIZOXIME] | 44 | 15 |  |  |  |  |  |  |  |  |  |  |  | 96
CCCO/N=C(/C(=O)N[C@H]1CN2CC(S(=O)(=O)CCC)=C(C(=O)O)N2C1=O)c1csc(N)n1 |  |  |  |  | 1 (≈ 2 µM) | 0.5 (≈ 0.999 µM) | 0.5 (≈ 0.999 µM) | 0.06 (≈ 0.12 µM) | > 128 | 32 (≈ 63.9 µM) | 16 (≈ 32 µM) | 0.125 (≈ 0.25 µM) |  | 
N#CC1=C(C(=O)O)N2C(=O)[C@@H](NC(=O)CSc3cc(Cl)ccc3Cl)CN2C1 |  |  |  |  | > 128 | > 128 | 8 (≈ 18.7 µM) | 8 (≈ 18.7 µM) | > 128 | 4 (≈ 9.36 µM) | 1 (≈ 2.34 µM) | 0.125 (≈ 0.293 µM) |  | 
CCS(=O)(=O)C1=C(C(=O)O)N2C(=O)[C@@H](NC(=O)/C(=N/OCCCl)c3csc(N)n3)CN2C1 |  |  |  |  | 0.5 (≈ 0.986 µM) | 0.25 (≈ 0.493 µM) | 1 (≈ 1.97 µM) | 0.125 (≈ 0.247 µM) | > 128 | 32 (≈ 63.1 µM) | 16 (≈ 31.6 µM) | 0.25 (≈ 0.493 µM) |  | 
N#CC1=C(C(=O)O)N2C(=O)[C@@H](NC(=O)Cc3ccccc3)CN2C1 |  |  |  |  | 128 (≈ 392 µM) | 32 (≈ 98.1 µM) | 32 (≈ 98.1 µM) | 32 (≈ 98.1 µM) | > 128 | 32 (≈ 98.1 µM) | 16 (≈ 49 µM) | 8 (≈ 24.5 µM) |  | 
N#CC1=C(C(=O)O)N2C(=O)[C@@H](NC(=O)Cc3csc(N)n3)CN2C1 |  |  |  |  | 32 (≈ 91.9 µM) | 16 (≈ 45.9 µM) | 32 (≈ 91.9 µM) | 16 (≈ 45.9 µM) | > 128 | 64 (≈ 184 µM) | 32 (≈ 91.9 µM) | 2 (≈ 5.74 µM) |  | 
Nc1nc(/C(=N\OCCCl)C(=O)N[C@H]2CN3CC(S(=O)(=O)Cc4ccccc4)=C(C(=O)O)N3C2=O)cs1 |  |  |  |  | 4 (≈ 7.03 µM) | 2 (≈ 3.51 µM) | 0.5 (≈ 0.879 µM) | 0.03 (≈ 0.0527 µM) | > 128 | 16 (≈ 28.1 µM) | 8 (≈ 14.1 µM) | 0.06 (≈ 0.105 µM) |  | 

Continued by falling MIC (Klebsiella aerogenes), values first:

half-life [1] [min] | half-life [2] [min] | Cmax [4] [µg/mL] | dose excreted [5] [%] | MIC (Klebsiella aerogenes) [µg/mL] | MIC (Escherichia coli) [µg/mL] | MIC (Haemophilus influenzae) [µg/mL] | MIC (Klebsiella pneumoniae) [µg/mL] | MIC (Pseudomonas aeruginosa) [µg/mL] | MIC [6] [µg/mL] | MIC (Staphylococcus aureus) [µg/mL] | MIC (Streptococcus pneumoniae) [µg/mL] | half-life [7] [min] | Structure (SMILES) | half-life [3] [min]
 | 15 | 74.3 | 44.2 | 0.5 (≈ 0.96 µM) | 0.125 (≈ 0.24 µM) | 0.125 (≈ 0.24 µM) | 0.03 (≈ 0.0576 µM) | > 128 | 16 (≈ 30.7 µM) | 8 (≈ 15.4 µM) | 0.06 (≈ 0.115 µM) | 14.7 | CCCS(=O)(=O)C1=C(C(=O)O)N2C(=O)[C@@H](NC(=O)/C(=N/OCCCl)c3csc(N)n3)CN2C1 | 
 |  |  |  | 0.5 (≈ 1.03 µM) | 0.125 (≈ 0.258 µM) | 0.125 (≈ 0.258 µM) | 0.06 (≈ 0.124 µM) | > 128 | 4 (≈ 8.26 µM) | 8 (≈ 16.5 µM) | 0.125 (≈ 0.258 µM) |  | N#CC1=C(C(=O)O)N2C(=O)[C@@H](NC(=O)/C(=N/OCCBr)c3csc(N)n3)CN2C1 | 
 |  |  |  | 0.5 (≈ 0.991 µM) | 0.25 (≈ 0.495 µM) | 0.5 (≈ 0.991 µM) | 0.06 (≈ 0.119 µM) | > 128 | 64 (≈ 127 µM) | 16 (≈ 31.7 µM) | 0.125 (≈ 0.248 µM) |  | CCS(=O)(=O)C1=C(C(=O)O)N2C(=O)[C@@H](NC(=O)/C(=N/OCSC)c3csc(N)n3)CN2C1 | 
 |  |  |  | 0.5 (≈ 1.01 µM) | 0.125 (≈ 0.252 µM) | 0.25 (≈ 0.503 µM) | 0.03 (≈ 0.0604 µM) | > 128 | 32 (≈ 64.4 µM) | 8 (≈ 16.1 µM) | 0.125 (≈ 0.252 µM) |  | C=CCO/N=C(/C(=O)N[C@H]1CN2CC(S(=O)(=O)CC=C)=C(C(=O)O)N2C1=O)c1csc(N)n1 | 
36 | 11 | 70.3 | 53.1 | 0.25 (≈ 0.516 µM) | 0.06 (≈ 0.124 µM) | 0.125 (≈ 0.258 µM) | 0.015 (≈ 0.031 µM) | 128 (≈ 264 µM) | 8 (≈ 16.5 µM) | 4 (≈ 8.26 µM) | 0.06 (≈ 0.124 µM) | 11.3 | C=CCCO/N=C(/C(=O)N[C@H]1CN2CC(S(C)(=O)=O)=C(C(=O)O)N2C1=O)c1csc(N)n1 | 
